CSN inh – inhibitors of CSN-mediated cullin deneddylation, primary screen, biochemical, fluorescence polarization, uHTS; COP9 signalosome complex subunit 5 (Homo sapiens), Q92905; Purified CSN, SCF-Nedd8-OG deneddylation; inhibition, % at 12.5 µM; hit rate 0.38% among 360,000; AID 651999, 2013;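 active means pattern-corrected inhibition above about 35%, with an unprinted fluorescence ratio check between 0.5 and 1.5, limit read from the data, passing the limit was not always enough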
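Test system: purified human Csn5 enzyme expressed in HEK293T cells. Amount: 0.24 nM enzyme. Reagent: SCFSkp2-Nedd8OG substrate at 10 nM final. Schedule: 90 min incubation of compound, enzyme and substrate at room temperature. Detection: fluorescence polarization. Read-out: % inhibition of substrate cleavage by Csn5.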
HNF4A DNA FP – change in binding of human HNF4A to DNA, primary screen, biochemical, fluorescence polarization, FITC-DNA | activity change, % at 10 µM | 1 h | hit rate 0.3% among 360,000 | Hepatocyte nuclear factor 4-alpha (Homo sapiens), P41235 | AID 1224865, 2016; in the data active means activity change above about 30%, passing the limit was not always enough
Target sequence (P41235 whole entry, looked up): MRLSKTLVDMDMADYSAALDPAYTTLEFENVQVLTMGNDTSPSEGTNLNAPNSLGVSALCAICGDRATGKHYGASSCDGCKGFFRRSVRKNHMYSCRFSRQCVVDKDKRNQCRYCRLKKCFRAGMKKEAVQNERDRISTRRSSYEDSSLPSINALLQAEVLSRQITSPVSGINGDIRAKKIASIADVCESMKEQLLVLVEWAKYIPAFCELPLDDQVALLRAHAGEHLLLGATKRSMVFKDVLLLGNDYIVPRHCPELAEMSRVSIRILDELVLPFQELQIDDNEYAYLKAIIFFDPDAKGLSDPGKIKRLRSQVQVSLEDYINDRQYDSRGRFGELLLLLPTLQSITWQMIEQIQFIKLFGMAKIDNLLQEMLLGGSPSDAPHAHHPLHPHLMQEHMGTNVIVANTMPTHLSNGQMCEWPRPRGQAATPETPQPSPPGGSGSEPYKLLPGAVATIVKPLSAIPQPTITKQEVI
TPT1 inh – Candida albicans TPT1 enzyme inhibitors, primary screen, biochemical, fluorescence polarization; tRNA 2'-phosphotransferase TPT1 (Candida albicans SC5314); hit rate 0.81% among 300,000; recombinant caTPT1, FP RNA substrate dephosphorylation; inhibition, % at 5 µM;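 active means inhibition above the mean of all tested compounds plus 3 SD, set per screening campaign, cut at about 24% in these data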
Rpn11 inh – Rpn11 (PSMD14) deubiquitinase inhibitors, primary screen, biochemical, fluorescence polarization, uHTS; human 26S proteasome, Ub4-pepOG fluorescence polarization; 20S core pre-blocked with epoxomicin; AID 588493, 2011; hit rate 0.59% among 360,000; 26S proteasome non-ATPase regulatory subunit 14 (Homo sapiens), O00487; calls only at 20 µM;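 active means inhibition at 20 µM, scaled to each plate's controls, above about 33%, limit read from the data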
CRFR2-BP ag – agonists of CRF-BP/CRF-R2 complex, primary screen, cell-based, HEK293, calcium dye fluorescence, uHTS; CRF-binding protein / CRF receptor 2 complex (human); calcium dye fluorescence (FLIPR); percent of saturating CRF peptide response; activation, % at 13.2 µM; hit rate 0.46% among 350,000; AID 588473, 2011;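 active means activation of at least 50%, plus an integration ratio under a set limit after plate pattern correction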
CRFBP-R2 block – antagonists of CRF-BP/CRF-R2 complex, primary screen, cell-based, HEK293, calcium dye fluorescence, uHTS; inhibition, % at 11.8 µM; CRF-induced calcium fluorescence; hit rate 0.59% among 350,000; AID 588475, 2011;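 active means inhibition of the ligand-induced calcium signal above about 50% at the single tested concentration, limit read from the data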
Rpn11 confirm – Rpn11 (PSMD14) deubiquitinase inhibitors, confirmation, biochemical, fluorescence polarization, single concentration. purified human 26S proteasome, Ub4-pepOG fluorescence polarization; proteasome pretreated with epoxomicin. inhibition, % at 20 µM. shares compounds with Rpn11 inh. hit rate 29% among 1,900
MMP-2 inh – MMP-2 enzyme inhibition, confirmation, counter-screen for RPN11 inhibitor project, biochemical, fluorescence, single concentration; recombinant MMP-2, FRET peptide cleavage fluorescence; hit rate 4% among 1,900; AID 602330, 2012; inhibition, % at 20 µM; shares compounds with Rpn11 inh;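 further: human MMP-2 activated beforehand with APMA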
Thrombin FP – bovine thrombin protease inhibition, confirmation, counter-screen for Rpn11 inhibitor project, biochemical, fluorescence polarization, single concentration; shares compounds with Rpn11 inh; bovine thrombin cleavage of Ub4-pepOG; inhibition, % at 20 µM; hit rate 13% among 1,900; AID 602333, 2012;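 active means mean inhibition at least 40% at 20 µM, or signal 3 deviations below plate average, so some actives read negative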
Of the large screens only hits and unclear results are named; the others gave an inactive call (follow-up assays come after a bar, where shown). This is a sample that favours compounds with a hit; in the whole collection about 2.3% have one here. Unless noted, no stated cut-off is given here; in the data, active means inhibition above about 40%; inactive means the rest.

COc1ccc([N+](=O)[O-])cc1NC(=O)CSCc1ccccc1	none
O=C1N/C(=N/Nc2ccccc2)S/C1=C\c1ccccc1	Rpn11 inh active | Rpn11 confirm inactive | MMP-2 inh inactive | Thrombin FP inactive
COC(=O)c1sc2nc(CN3CCN(c4cccc(C(F)(F)F)c4)CC3)[nH]c(=O)c2c1C	Rpn11 inh active | Rpn11 confirm inactive | MMP-2 inh inactive | Thrombin FP inactive
CCCCn1c(=O)[nH]c(=O)c2c1nc(-c1ccc(OC)c(Br)c1)n2CC(C)C	none
Cc1cc(C)c2c(N)c(C(=O)N/N=C/c3cccs3)sc2n1	Rpn11 inh active | Rpn11 confirm 58 | MMP-2 inh inactive | Thrombin FP 41
CCc1ccc2[nH]c(=O)c(C(c3nnnn3CC3CCCO3)N3CCN4CCCC4C3)cc2c1 (stereo unspecified)	Rpn11 inh active | Rpn11 confirm inactive | MMP-2 inh inactive | Thrombin FP inactive
CCOC(=O)c1ccc(-c2ccc3oc(-c4ccsc4)cc(=O)c3c2)cc1F	Rpn11 inh active (no result: TPT1 inh) | Rpn11 confirm inactive | MMP-2 inh inactive | Thrombin FP inactive
CCOc1ccc(CCNC(=O)c2nnn(CC(=O)Nc3ccc(C)cc3)c2N)cc1OCC	Rpn11 inh active | Rpn11 confirm 87 | MMP-2 inh inactive | Thrombin FP inactive
O=C(Nc1ccc(-c2nc3ccccc3s2)c(O)c1)C1=COCCO1	Rpn11 inh active | Rpn11 confirm 43 | MMP-2 inh inactive | Thrombin FP inactive
O=C(Nc1ccc(F)cc1)N(Cc1cccs1)Cc1cc2cc3c(cc2[nH]c1=O)OCO3	none
CC1(C)S/C(=N/N=C/c2ccco2)NC1=O	none
c1ccc(CNCC2COc3ccccc3O2)cc1 (stereo unspecified)	none
Cc1onc(-c2ccccc2)c1C(=O)Nc1nc2c(s1)C(=O)CC(C)(C)C2	Rpn11 inh active | Rpn11 confirm inactive | MMP-2 inh inactive | Thrombin FP inactive
COc1ccc(N(CC(=O)NCc2ccc3c(c2)OCO3)S(=O)(=O)c2ccccc2[N+](=O)[O-])c(OC)c1	Rpn11 inh active | Rpn11 confirm inactive | MMP-2 inh inactive | Thrombin FP inactive
O=C(CCc1ccccc1)NNC(=O)c1ccc(Cl)cc1	none
COc1ccc(-c2cc(C(=O)Nc3ccc(Br)cc3)no2)cc1	Rpn11 inh active | Rpn11 confirm inactive | MMP-2 inh inactive | Thrombin FP inactive
Cc1nc2ccc(NC(=O)[C@@H](NC(=O)c3c(F)cccc3F)C(C)C)cc2s1	Rpn11 inh active (no result: TPT1 inh) | Rpn11 confirm 58.1 | MMP-2 inh inactive | Thrombin FP 70.2
Cc1ccc(CNC(=O)c2nnn(CC(=O)Nc3cc(C)cc(C)c3)c2N)cc1	Rpn11 inh active | Rpn11 confirm 51 | MMP-2 inh inactive | Thrombin FP inactive
CCCCC(CC)CNC(=O)C(=O)c1ccccc1NC(C)=O (stereo unspecified)	Rpn11 inh active | Rpn11 confirm inactive | MMP-2 inh inactive | Thrombin FP inactive
Cc1c(NC(=O)c2cccc(-c3cc4ccccc4oc3=O)c2)cccc1-c1nc2ncccc2o1	Rpn11 inh active | Rpn11 confirm 109.5 | MMP-2 inh inactive | Thrombin FP inactive
CC1CC(C)CN(C(=O)/C=C/c2ccc(S(=O)(=O)N3CCOCC3)cc2)C1 (stereo unspecified)	none (no result: TPT1 inh)
CCOc1ccccc1CNC(=O)C1CCCN(c2nnc(C)c3c(C)n(-c4ccccc4)nc23)C1 (stereo unspecified)	Rpn11 inh active | Rpn11 confirm inactive | MMP-2 inh inactive | Thrombin FP inactive
Cn1c(NN)nc2ccccc2c1=O	none
Cc1ccnc(NS(=O)(=O)c2ccc(NC(=O)c3cc(-c4ccc(Br)cc4)nc4ccccc34)cc2)n1	Rpn11 inh active | Rpn11 confirm inactive | MMP-2 inh inactive | Thrombin FP inactive
COCC(C)n1c(-c2ccc3c(c2)NC(=O)CO3)csc1=Nc1ccc(OC(F)F)cc1 (stereo unspecified)	none
CC12CC3CC(C1)CC(C(=O)NNC(=O)c1ccncc1)(C3)C2	none (no result: TPT1 inh)
COc1cc(OC)cc(-c2c(C#Cc3ccsc3)c3cc(-c4ccc(C(N)=O)cc4)ccc3n2C)c1	Rpn11 inh active (no result: TPT1 inh) | Rpn11 confirm inactive | MMP-2 inh inactive | Thrombin FP inactive
COc1ccc(/C=C(\C#N)C(=O)Nc2cccnc2)cc1	none
O=C(NC1CCCCC1)NC1CC2CCCC(C1)N2C1CCCC1 (stereo unspecified)	Rpn11 inh active | Rpn11 confirm inactive | MMP-2 inh inactive | Thrombin FP inactive
O=S1(=O)CCOC[C@H](Cc2ccccc2)N1Cc1ccc(F)cc1	none
COc1cccc(N2CCN(Cc3nc4scc(-c5ccccc5)c4c(=O)[nH]3)CC2)c1	Rpn11 inh active | Rpn11 confirm inactive | MMP-2 inh inactive | Thrombin FP inactive
CC(C)(C)OC(=O)n1cccc1/C=C1\c2ccccc2C(=O)N1c1ccccc1	Rpn11 inh active (no result: TPT1 inh) | Rpn11 confirm inactive | MMP-2 inh inactive | Thrombin FP inactive
COc1ccc(NC(=O)N/C=C/c2ccco2)cc1	none
O=C(Cc1ccsc1)Nc1cc(F)ccc1F	none
O=C(CN1CCCc2ccccc21)N/N=C/c1ccccc1	Rpn11 inh active | Rpn11 confirm inactive | MMP-2 inh inactive | Thrombin FP inactive
COC(=O)CC(=O)Cc1nc(N)nc(Nc2ccc(C)c(C)c2)n1	none
COc1ccsc1C(=O)Nc1ccc(F)cc1F	none
Cc1cccc(C(=O)NNC(=O)c2ccccc2Br)c1	none
COc1ccc(/C=N/NC(=O)c2nnn(-c3nonc3N)c2-c2cccs2)cc1OC	Rpn11 inh active | Rpn11 confirm inactive | MMP-2 inh inactive | Thrombin FP inactive

High-throughput results from PubChem.
